The target of series [1] is T1, Nuclear receptor subfamily 1 group I member 3 (Mus musculus, UniProt O35627, F171L). The series is described as follows: Enhancement of nuclear co-repressor receptor binding to mouse CAR F171L mutant […] at 10 uM by yeast two-hybrid assay. Format: cell-based. In short, it runs like this: (§1)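 Yeast two-hybrid: yeast expressing wild-type or mutant mouse CAR LBD plus SRC-1 or NCoR, selected on SD medium lacking Leu and Trp. Pooled colonies treated with DMSO or test chemical for 3.5 h. β-Galactosidase normalized to cell density. SRC-1 reference: wild-type + DMSO = 100. NCoR reference: 10 µM androstenol = 100. Mean ± SD, two independent determinations, each in triplicate.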
T1 sequence (O35627 whole entry F171L, the tested form may be a part): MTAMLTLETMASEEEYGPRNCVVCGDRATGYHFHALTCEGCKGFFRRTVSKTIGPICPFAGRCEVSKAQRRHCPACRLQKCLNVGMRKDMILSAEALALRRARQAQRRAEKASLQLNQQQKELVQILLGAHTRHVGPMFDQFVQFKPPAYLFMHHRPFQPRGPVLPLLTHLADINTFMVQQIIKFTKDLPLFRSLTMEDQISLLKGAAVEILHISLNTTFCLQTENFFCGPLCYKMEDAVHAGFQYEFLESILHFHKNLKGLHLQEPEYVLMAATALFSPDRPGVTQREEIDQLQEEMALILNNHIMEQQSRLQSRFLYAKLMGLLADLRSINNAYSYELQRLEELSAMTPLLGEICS

Series [2] concerns the target T2, Nuclear receptor subfamily 1 group I member 3 (Mus musculus, UniProt O35627, L353A). The series is described as follows: Enhancement of nuclear co-repressor receptor binding to mouse CAR L353A mutant […] at 10 uM by yeast two-hybrid assay. Format: cell-based. In short, it runs like this:
as §1

The target of series [3] is T3, Nuclear receptor subfamily 1 group I member 3 (Mus musculus, UniProt O35627, H213A). Put plainly: Effect on nuclear co-repressor receptor binding to mouse CAR H213A mutant […] at 10 uM by yeast two-hybrid assay. The following applies: read-out: Activity. Format: cell-based. The method, boiled down: as §1
T3 sequence (O35627 whole entry H213A): as the sequence (O35627 whole entry F171L, the tested form may be a part) above, with L171F, H213A counted along it
For series [4], the target named is T4, Nuclear receptor subfamily 1 group I member 3 (Mus musculus, UniProt O35627, F171A). The following applies: HEK293, mouse.
T4 sequence (O35627 whole entry F171A, the tested form may be a part): as the sequence (O35627 whole entry F171L, the tested form may be a part) above, with L171A counted along it
The target in series [5] is T5, Nuclear receptor subfamily 1 group I member 3 (Mus musculus, UniProt O35627, N175A). The series is described as follows: Decrease in steroid receptor co-activator 1 binding to mouse CAR N175A mutant […] at 1 uM by yeast two-hybrid assay. Format: cell-based. Particulars: read-out: Activity. In short, it runs like this: (§2)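 Yeast expressing wild-type or mutant mouse CAR LBD plus SRC-1, selected on SD plates lacking leucine and tryptophan. Pooled colonies treated with DMSO or compound for 3.5 h. β-Galactosidase activity normalized to cell density. Reference is wild-type CAR + SRC-1 with DMSO (=100). Mean ± SD of two independent determinations, each in triplicate.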
T5 sequence (O35627 whole entry N175A, the tested form may be a part): as the sequence (O35627 whole entry F171L, the tested form may be a part) above, with L171F, N175A counted along it

Series [6] has as its target T1, Nuclear receptor subfamily 1 group I member 3. The series is described as follows: Effect on steroid receptor co-activator 1 binding to mouse CAR F171L mutant […] at 1 uM by yeast two-hybrid assay. Type of series: cell-based. The following applies: read-out: Activity. In short, it runs like this:
as §2

The target is the same in series [7]. Put plainly: Effect on nuclear co-repressor receptor binding to mouse CAR F171L mutant […] at 1 uM by yeast two-hybrid assay. The following applies: read-out: Activity. Type of series: cell-based. The method, boiled down: (§3)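 Yeast expressing wild-type or mutant mouse CAR LBD plus NCoR, selected on SD plates lacking leucine and tryptophan. Pooled colonies treated with DMSO or compound for 3.5 h. β-Galactosidase activity normalized to cell density. Reference is 10 µM androstenol (=100). Mean ± SD of two independent determinations, each in triplicate.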

For series [8], the target named is T6, Nuclear receptor subfamily 1 group I member 3 (Mus musculus, UniProt O35627, S251L). Put plainly: Decrease in mouse CAR S251L mutant activation expressed in HEK293 cells at 1 uM by mammalian one-hybrid assay. Type of series: cell-based. The following applies: read-out: Activity. In short, it runs like this: (§4)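 GAL4 DBD fused to mouse CAR LBD (residues 118-358), wild type or point mutant, cotransfected with UASx4-tk-luc reporter and pCMVβ into HEK293 cells. Cells cultured with DMSO (0.1% v/v) or compound (final 1, 2 or 10 µM). Lysed 24 h post-transfection. Luciferase normalized to β-galactosidase, expressed relative to empty GAL4 vector (=1.0). Mean ± SD, three independent experiments.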
T6 sequence (O35627 whole entry S251L, the tested form may be a part): as the sequence (O35627 whole entry F171L, the tested form may be a part) above, with L171F, S251L counted along it

For series [9], the target named is T6, Nuclear receptor subfamily 1 group I member 3. The series is described as follows: Effect on steroid receptor co-activator 1 binding to mouse CAR S251L mutant […] at 1 uM by yeast two-hybrid assay. Type of series: cell-based. Particulars: read-out: Activity. In short, it runs like this: (§5)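 Yeast two-hybrid assay. Yeast co-expressing wild-type or mutant mouse CAR LBD and the SRC-1 partner were selected on SD plates lacking leucine and tryptophan. Random colonies were pooled and amplified, then treated with DMSO or test chemical for 3.5 h. β-galactosidase activity was normalized to cell density and set relative to wild-type mCAR + SRC-1 with DMSO (=100). Mean ± standard deviation of two determinations, each in triplicate.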

In series [10] the target is T7, Nuclear receptor subfamily 1 group I member 3 (Mus musculus, UniProt O35627, I252L). The series is described as follows: Enhancement of steroid receptor coactivator 1 binding to mouse CAR I252L mutant […] at 1 uM by yeast two-hybrid assay. Type of series: cell-based. In short, it runs like this:
as §5

Series [11] concerns the target Nuclear receptor subfamily 1 group I member 3 (Mus musculus, UniProt O35627, L253F). The series is described as follows: Effect on nuclear co-repressor receptor binding to mouse CAR L253F mutant […] at 1 uM by yeast two-hybrid assay. Type of series: cell-based. The following applies: read-out: Activity. The method, boiled down:
as §3

For series [12], the target named is T8, Nuclear receptor subfamily 1 group I member 3 (Mus musculus, UniProt O35627, Y336A). Put plainly: Effect on nuclear co-repressor receptor binding to mouse CAR Y336A mutant […] at 1 uM by yeast two-hybrid assay. Format: cell-based. The following applies: read-out: Activity. The method, boiled down: as §3
T8 sequence (O35627 whole entry Y336A): as the sequence (O35627 whole entry F171L, the tested form may be a part) above, with L171F, Y336A counted along it
The target in series [13] is T2, Nuclear receptor subfamily 1 group I member 3. Put plainly: Decrease in steroid receptor coactivator 1 binding to mouse CAR L353A mutant […] at 1 uM by yeast two-hybrid assay. Format: cell-based. Particulars: read-out: Activity. In short, it runs like this: as §2
Series [14] concerns the target T5, Nuclear receptor subfamily 1 group I member 3. The series is described as follows: Decrease in mouse CAR N175A mutant activation expressed in HEK293 cells at 1 uM by mammalian one-hybrid assay. Format: cell-based. The following applies: read-out: Activity. The method, boiled down:
as §4

For series [15], the target named is T9, Nuclear receptor subfamily 1 group I member 3 (Mus musculus, UniProt O35627, T350A). The series is described as follows: Effect on nuclear co-repressor receptor binding to mouse CAR T350A mutant […] at 1 uM by yeast two-hybrid assay. Format: cell-based. The following applies: read-out: Activity. The method, boiled down:
as §3

In series [16] the target is T4, Nuclear receptor subfamily 1 group I member 3. Put plainly: Decrease in nuclear co-repressor receptor binding to mouse CAR F171A mutant […] at 10 uM by yeast two-hybrid assay. Type of series: cell-based. Particulars: read-out: Activity. In short, it runs like this: as §3
The target of series [17] is T6, Nuclear receptor subfamily 1 group I member 3. Put plainly: Activation of mouse CAR S251L mutant expressed in HEK293 cells at 10 uM by mammalian one-hybrid assay. Format: cell-based. Particulars: hek293, 10 µM. The method, boiled down:
as §4

Series [18] concerns the target Nuclear receptor subfamily 1 group I member 3 (Mus musculus, UniProt O35627, T350M). Put plainly: Effect on steroid receptor coactivator 1 binding to mouse CAR T350M mutant […] at 2 uM by yeast two-hybrid assay. Format: cell-based. The following applies: read-out: Activity. In short, it runs like this:
as §1

The target of series [19] is T9, Nuclear receptor subfamily 1 group I member 3. Put plainly: Decrease in steroid receptor coactivator 1 binding to mouse CAR T350A mutant […] at 2 uM by yeast two-hybrid assay. Type of series: cell-based. The following applies: read-out: Activity. The method, boiled down: as §1
Series [20] addresses T7, Nuclear receptor subfamily 1 group I member 3. The series is described as follows: Effect on steroid receptor coactivator 1 binding to mouse CAR I252L mutant […] at 2 uM by yeast two-hybrid assay. The following applies: read-out: Activity. Format: cell-based. In short, it runs like this:
as §1

Series [21] concerns the target T3, Nuclear receptor subfamily 1 group I member 3. The series is described as follows: Effect on steroid receptor co-activator 1 binding to mouse CAR H213A mutant […] at 2 uM by yeast two-hybrid assay. Type of series: cell-based. Particulars: read-out: Activity. In short, it runs like this:
as §1

Series [22] deals with T2, Nuclear receptor subfamily 1 group I member 3. Put plainly: Effect on steroid receptor coactivator 1 binding to mouse CAR L353A mutant […] at 2 uM by yeast two-hybrid assay. Particulars: read-out: Activity. Format: cell-based. In short, it runs like this:
as §1

The target in series [23] is T8, Nuclear receptor subfamily 1 group I member 3. The series is described as follows: Decrease in nuclear co-repressor receptor binding to mouse CAR Y336A mutant […] at 2 uM by yeast two-hybrid assay. The following applies: read-out: Activity. Format: cell-based. In short, it runs like this: as §1
Series [24] addresses T1, Nuclear receptor subfamily 1 group I member 3. Put plainly: Enhancement of nuclear co-repressor receptor binding to mouse CAR F171L mutant […] at 2 uM by yeast two-hybrid assay. Type of series: cell-based. In short, it runs like this:
as §1

Structures are written as SMILES.

T2 sequence (O35627 whole entry L353A): as the sequence (O35627 whole entry F171L, the tested form may be a part) above, with L171F, L353A counted along it
T7 sequence (O35627 whole entry I252L): as the sequence (O35627 whole entry F171L, the tested form may be a part) above, with L171F, I252L counted along it
T9 sequence (O35627 whole entry T350A): as the sequence (O35627 whole entry F171L, the tested form may be a part) above, with L171F, T350A counted along it
Chain of Nuclear receptor subfamily 1 group I member 3 (Mus musculus, UniProt O35627, T350M) (O35627 whole entry T350M): as the sequence (O35627 whole entry F171L, the tested form may be a part) above, with L171F, T350M counted along it
Chain of Nuclear receptor subfamily 1 group I member 3 (Mus musculus, UniProt O35627, L253F) (O35627 whole entry L253F): as the sequence (O35627 whole entry F171L, the tested form may be a part) above, with L171F, L253F counted along it

With `COc1ccc(C(=O)CCCc2ccccc2)cc1`, the Activity result in series [1] and in series [2] was “>= 50%” each time.

As for `COc1ccccc1CC(CC(=O)Cc1ccccc1)OC` (centres undefined), the activity at 10 µM in [3] and in series [4] was below 50% each time.

For `Clc1cnc(Oc2ccc(Oc3ncc(Cl)cc3Cl)cc2)c(Cl)c1`, the inhibition at 1 µM was at least 50% in [5], below 50% in series [8], at least 50% in series [13] and below 50% in [14]. The activity at 1 µM in series [6], in series [7], in series [9], in [11], in series [12] and in series [15] was below 50% throughout. Moreover, the Activity result in series [10] is given as “>= 50%”.

Consider `C[C@]12CC[C@@H](O)C[C@@H]1CC[C@@H]1[C@@H]2CC[C@]2(C)C=CC[C@@H]12` [ANDROSTENOL], for which the inhibition at 10 µM in [16] is at least 50%. Moreover, the Activity in [17] is below 50%.

Consider `Clc1ccccc1C(c1ccccc1)(c1ccccc1)n1ccnc1` [CLOTRIMAZOLE], for which the activity at 2 µM in series [18], in series [20], in [21] and in [22] was below 50% throughout. Further, the inhibition at 2 µM in series [19] and in [23] was at least 50% each time. In addition, in series [24], the Activity was above 150%.
